Screening data from PubChem.
A selection: hits, their analogues and other compounds. The true share with any hit is near 1.4%.
Rev-erbA mod: modulators of human Rev-erb alpha DNA binding. activity, % at 10 µM. 370,000 tested, 0.79% active. P20393. Rev-erbα–FITC-DNA binding, fluorescence polarization, 90 min. AID 1259318;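 active = activity above about 14%, limit read from the data; passing the limit was not always enough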
Target sequence (P20393 whole entry, looked up): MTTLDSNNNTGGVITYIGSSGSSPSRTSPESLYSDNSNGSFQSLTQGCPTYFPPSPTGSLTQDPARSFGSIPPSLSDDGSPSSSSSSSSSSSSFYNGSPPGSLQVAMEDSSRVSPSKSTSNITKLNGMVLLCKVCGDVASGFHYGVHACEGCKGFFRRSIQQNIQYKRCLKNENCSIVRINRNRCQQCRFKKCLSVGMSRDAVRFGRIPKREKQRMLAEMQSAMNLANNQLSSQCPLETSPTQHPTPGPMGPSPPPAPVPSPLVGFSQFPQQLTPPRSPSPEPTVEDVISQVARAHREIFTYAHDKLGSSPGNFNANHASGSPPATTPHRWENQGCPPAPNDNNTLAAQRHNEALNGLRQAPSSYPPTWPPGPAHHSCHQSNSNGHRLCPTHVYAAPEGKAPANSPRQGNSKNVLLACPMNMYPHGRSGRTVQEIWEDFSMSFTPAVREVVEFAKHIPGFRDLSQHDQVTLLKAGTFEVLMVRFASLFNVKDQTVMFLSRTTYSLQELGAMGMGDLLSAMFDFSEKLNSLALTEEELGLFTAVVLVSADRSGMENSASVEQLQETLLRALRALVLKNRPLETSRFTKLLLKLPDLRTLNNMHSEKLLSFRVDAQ
PG9 binder: PG9 antibody binding by small molecule | TR-FRET gp120-PG9 antibody binding | inhibition, % at 6.7 µM | 360,000 tested, 0.43% active; in the data active = inhibition above about 8.5%
NR2E3 ag-1: NR2E3 (human) agonism. Q9Y5X4. GST-NR2E3/biotin-RetCOR TR-FRET, 1536-well. inhibition of corepressor binding, % at 4.78 µM. 320,000 tested, 0.12% active. AID 2300;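 active = percent inhibition above the cutoff of mean plus 3 SD of all tested compounds, set per screening campaign, cut at about 20% in these data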
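Material: NR2E3–RetCOR corepressor complex / Amount: 1.35 nM GST-NR2E3 / Medium: Tris pH 7.5 / Compound: single nominal compound dose of 4.8 µM / Incubation: 5 h at 4 °C / Technique: TR-FRET, Eu(K)-anti-GST donor, streptavidin-D2 acceptor, ex 340, em 617/671 nm / Read-out basis: percent loss of FRET ratio relative to control wells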
NR2E3 ag-2: activates human NR2E3 receptor; Q9Y5X4; CHO-S Gal4-NCOR/VP16-NR2E3 two-hybrid, luciferase; AID 602229; inhibition of corepressor binding, % at 3.98 µM; 360,000 tested, 0.35% active;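 active = inhibition above the mean of all tested compounds plus 3 SD, cut at about 70% in these data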;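 note: higher means lower luciferase signal from less NR2E3 corepressor binding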
NR2E3 ag confirm-1: NR2E3 (human) agonism, confirmation | shares compounds with NR2E3 ag-1 | cell-free NR2E3 corepressor release, TR-FRET, 5 h | activation (reported as inhibition), % at 3.98 µM | 360 tested, 39% active | AID 2379; in the data active = activation above about 20%
PPARg-NCOR2 ctr: PPARg-NCOR2 interaction agonism, NR2E3 counter-screen | shares compounds with NR2E3 ag-1 | TR-FRET PPARg-NCOR2 coregulator interaction, biochemical | inhibition, % at 3.98 µM | 360 tested, 45% active | AID 504787; in the data active = inhibition above about 20%
NR2E3 ag confirm-2: confirmation of human NR2E3 agonists; CHO-S mammalian two-hybrid NR2E3-NCOR, luciferase luminescence; inhibition, % at 3.98 µM; 2,300 tested, 51% active; shares compounds with NR2E3 ag-2; AID 624378;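 active = average inhibition above a cutoff equal to the mean inhibition of all tested compounds plus one SD, cut at about 70% in these data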
VP16 counter: counter-screen for NR2E3 agonists: GAL4-VP16 reporter inhibitors; shares compounds with NR2E3 ag-2; CHO-S GAL4-VP16 luciferase reporter, luminescence; inhibition, % at 3.98 µM; 2,300 tested, 29% active; AID 624379;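 active = mean inhibition above a cutoff equal to the average over all tested compounds plus one standard deviation, cut at about 70% in these data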;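 note: luciferase from a UAS reporter driven by GAL4-VP16 transactivation; higher means less reporter light so more repression of VP16 activity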
PG9 bind confirm: confirmation of small molecules binding HIV-1 gp120 antibody PG9. AID 651571. TR-FRET PG9 antibody binding, biochemical. shares compounds with PG9 binder. 1,500 tested, 90% active. inhibition, % at 6.7 µM; in the data active = inhibition above about 9%
PGV04 counter: counter-screen for PG9 binders: binding control antibody PGV04; shares compounds with PG9 binder; TR-FRET PGV04 antibody-gp120 binding, biochemical; inhibition, % at 6.7 µM; 1,500 tested, 95% active; AID 651604; in the data active = inhibition above about 9.5%
NR1D1 mod conf: confirmation of modulators of human Rev-erb alpha DNA binding. activation, % at 25 µM. AID 1259319. shares compounds with Rev-erbA mod. Rev-erb alpha FITC-DNA binding, fluorescence polarization, 90 min. 3,000 tested, 61% active;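 active = activation at or above a set limit, or at least 3 SD above the negative control mean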
RORg DNA counter: affects RORgamma DNA binding in a Rev-erb alpha counter-screen; purified RORgamma protein-FITC-DNA binding, fluorescence polarization; IC50, µM; 910 tested, 8% active; shares compounds with Rev-erbA mod;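 active = Compounds whose fitted half-maximal concentration for disrupting protein-DNA binding is below 10 micromolar; the record names Rev-erb in its text, so the target is in doubt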
Large screens that a line does not name were inactive (follow-up assays come after a bar, where shown).

O=C(CSc1nc(Cc2ccccc2)nc2ccccc12)Nc1ccc2c(c1)OCCO2	Rev-erbA mod 33, NR2E3 ag-1 28 | NR2E3 ag confirm-1 inactive | PPARg-NCOR2 ctr inactive | NR1D1 mod conf 27
Cc1ccc(Cc2c(-c3ccc(C)cc3)nc3c(Cl)cc(C(F)(F)F)cn23)cc1	none (no result: Rev-erbA mod, PG9 binder, NR2E3 ag-1) | NR2E3 ag confirm-2 inactive | VP16 counter inactive
Brc1cc(Br)c2ncnc(N3CCCCC3)c2c1	Rev-erbA mod 76, PG9 binder 38, NR2E3 ag-1 34 | NR2E3 ag confirm-1 34 | PPARg-NCOR2 ctr 29 | PG9 bind confirm 54 | PGV04 counter 63 | NR1D1 mod conf 40 | RORg DNA counter 2.8
O=C(Nc1ccc2c(c1)Cc1ccccc1-2)NC1CCCCN(Cc2ccc(Cl)cc2)C1=O (stereo unspecified)	none (no result: PG9 binder, NR2E3 ag-1, NR2E3 ag-2)
Cc1cccc(C)c1NC(=O)COc1ccccc1C(=O)Nc1ccc(Br)cn1	Rev-erbA mod 118, PG9 binder 62, NR2E3 ag-1 44 | NR2E3 ag confirm-1 42 | PPARg-NCOR2 ctr 49 | PG9 bind confirm 61 | PGV04 counter 83 | NR1D1 mod conf 92 | RORg DNA counter inactive
O=C(N[C@@H](Cc1cccnc1)C(=O)N1CCC[C@H]1C(=O)NCCc1ccccc1Cl)C1CCCC1	none (no result: NR2E3 ag-1, NR2E3 ag-2)
Cc1ccccc1NC(=S)NCCC(c1ccccc1)c1ccccc1	none | NR2E3 ag confirm-2 inactive | VP16 counter inactive
CSc1ccccc1C(=O)Nc1nc2ccccc2[nH]1	none
CCOC(=O)CC[C@@]1(C(=O)OCC)C[C@@H](CC(=O)NCCCOC)C(=O)N2CCCC=C21	none (no result: PG9 binder, NR2E3 ag-1, NR2E3 ag-2)
Cc1cc(C)n(-c2nc3ccccc3nc2N2CCC(C)CC2)n1	none
O=C(CCCn1c(=S)[nH]c2cc3c(cc2c1=O)OCO3)NCc1cccc(Cl)c1	Rev-erbA mod 48, PG9 binder 17, NR2E3 ag-1 28 | NR2E3 ag confirm-1 inactive | PPARg-NCOR2 ctr 22 | PG9 bind confirm 13 | PGV04 counter 23 | NR1D1 mod conf 30 | RORg DNA counter inactive
NS(=O)(=O)c1ccc(NS(=O)(=O)c2ccc(NC(=O)c3ccc(-c4ccccc4)cc3)cc2)cc1	none
CC(C)Cc1c2c([nH]c(=S)c1C#N)CCCC2	PG9 binder 15, NR2E3 ag-1 38 | NR2E3 ag confirm-1 34 | PPARg-NCOR2 ctr 36 | PG9 bind confirm inactive | PGV04 counter inactive
Cc1ccc(C(=O)Nc2nc3ccccc3c(=O)s2)cc1	Rev-erbA mod 69, PG9 binder 73, NR2E3 ag-1 23 | NR2E3 ag confirm-1 43 | PPARg-NCOR2 ctr 46 | PG9 bind confirm 78 | PGV04 counter 89 | NR1D1 mod conf 35 | RORg DNA counter 2.1
COC(=O)c1cc2n3ccccc3c(C)c(-c3ccccc3)c-2c1C(=O)OC	PG9 binder 21, NR2E3 ag-1 59 | NR2E3 ag confirm-1 63 | PPARg-NCOR2 ctr 63 | PG9 bind confirm 29 | PGV04 counter 39
COc1ccc2nc(C)cc(SCC(=O)Nc3c(C)cc(C)cc3C)c2c1	Rev-erbA mod 412, NR2E3 ag-1 36 | NR2E3 ag confirm-1 inactive | PPARg-NCOR2 ctr inactive | NR1D1 mod conf 19
Cc1cc(-n2c(C)cc(C(=O)COc3ccccc3[N+](=O)[O-])c2C)no1	none (no result: Rev-erbA mod)
O=C(CSc1ncnc2c1oc1ccccc12)Nc1ccccc1C(F)(F)F	Rev-erbA mod 348, PG9 binder 66, NR2E3 ag-1 44 | NR2E3 ag confirm-1 70 | PPARg-NCOR2 ctr 74 | PG9 bind confirm 27 | PGV04 counter 75 | NR1D1 mod conf 341
CCN(CC)c1ccc(/C=C(\C#N)c2ccccn2)cc1	none (no result: Rev-erbA mod, PG9 binder)
CCCCCn1c(SCC#N)nc2cc(C(=O)NCC3CCCO3)ccc2c1=O (stereo unspecified)	Rev-erbA mod 71, PG9 binder 68, NR2E3 ag-1 22 | NR2E3 ag confirm-1 inactive | PPARg-NCOR2 ctr inactive | NR1D1 mod conf 38
O=C(NCCO)C1(C(=O)C2CC2)CC(c2ccccn2)=NO1 (stereo unspecified)	none (no result: PG9 binder, NR2E3 ag-1, NR2E3 ag-2)
Cc1ccccc1NC(=O)c1c(C)[nH]c(=S)c(C#N)c1-c1ccc(Cl)cc1	none
CCN(C(=O)[C@@H](C)[C@@H](O)c1ccc(C(C)=O)cc1)c1ccccc1	none (no result: PG9 binder, NR2E3 ag-1, NR2E3 ag-2)
COc1cccc(N2CC(O)=C(c3nc4ccccc4c(=O)[nH]3)C2=N)c1	none (no result: Rev-erbA mod, PG9 binder)
S=c1nc(SCc2ccccc2)[nH]c2ccccc12	Rev-erbA mod 29, NR2E3 ag-1 35 | NR2E3 ag confirm-1 36 | PPARg-NCOR2 ctr 55 | NR2E3 ag confirm-2 inactive | VP16 counter inactive | NR1D1 mod conf inactive
CN(Cc1cccc(F)c1)C(=O)c1cccc(S(=O)(=O)N2CCN(Cc3ccccc3)CC2)c1	none | NR2E3 ag confirm-2 inactive | VP16 counter inactive
COc1ccc2nc(NC(=O)CSc3nc4ccccc4o3)sc2c1	PG9 binder 21, NR2E3 ag-1 20 | NR2E3 ag confirm-1 inactive | PPARg-NCOR2 ctr inactive | PG9 bind confirm 27 | PGV04 counter 45
COc1ccc(OC)c(-c2csc(NC(=O)Cc3ccc(F)cc3)n2)c1	none
O=C(O)CCC(=O)N1CCN(c2nc(-c3ccccc3Cl)c3cc(Br)ccc3n2)CC1	PG9 binder 11, NR2E3 ag-1 24 | NR2E3 ag confirm-1 inactive | PPARg-NCOR2 ctr inactive | PG9 bind confirm 16 | PGV04 counter 23
CCc1cc2cc3c(cc2nc1SCC(=O)Nc1cc(C)on1)OCO3	Rev-erbA mod 211, PG9 binder 21, NR2E3 ag-1 23 | NR2E3 ag confirm-1 51 | PPARg-NCOR2 ctr 62 | PG9 bind confirm 46 | PGV04 counter 66 | NR1D1 mod conf 158 | RORg DNA counter inactive
COC(=O)C1CN(Cc2cn(CCC3OCCO3)nn2)CCS(=O)(=O)N1Cc1ccccc1 (stereo unspecified)	none (no result: PG9 binder, NR2E3 ag-1, NR2E3 ag-2)
